Paper PMC7498158 (Journal of Medicinal Chemistry, 2020)

What was measured:
Assay type in all cases: biochemical
[1] = target: T1, PLAAT2 (Homo sapiens, UniProt Q9NWW9)
T1 sequence (Q9NWW9 1-162): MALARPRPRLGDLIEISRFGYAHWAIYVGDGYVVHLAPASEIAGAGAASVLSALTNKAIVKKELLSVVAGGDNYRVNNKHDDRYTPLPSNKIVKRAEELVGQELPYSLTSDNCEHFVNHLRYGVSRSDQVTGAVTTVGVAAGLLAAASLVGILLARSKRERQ
Summary of the method: (§1)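 Human PLAAT cDNA (C-terminal FLAG, pcDNA3.1) was PEI-transfected into HEK293T; cytosol came from a 100,000g spin. Cytosol was preincubated with test compound (30 min, rt), then MB064 (20 min, rt). Conditions: PLAAT2 0.25 μg/μL, 250 nM; PLAAT3 0.5 μg/μL, 250 nM; PLAAT4/5 1 μg/μL, 500 nM. In-gel fluorescence was normalized to Coomassie, in triplicate. Single-concentration screen or IC50 from dose–response curves.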

[2] = target: T2, PLAAT4 (Homo sapiens, UniProt Q9UL19)
T2 sequence (Q9UL19 1-164): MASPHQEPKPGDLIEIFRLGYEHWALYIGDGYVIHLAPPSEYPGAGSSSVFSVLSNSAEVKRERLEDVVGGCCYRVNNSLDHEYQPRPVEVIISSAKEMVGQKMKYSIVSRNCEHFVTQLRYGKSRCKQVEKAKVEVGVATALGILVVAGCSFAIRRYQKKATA
Summary of the method: as §1

[3] = target: T3, PLAAT5 (Homo sapiens, UniProt Q96KN8)
T3 sequence (Q96KN8 1-279): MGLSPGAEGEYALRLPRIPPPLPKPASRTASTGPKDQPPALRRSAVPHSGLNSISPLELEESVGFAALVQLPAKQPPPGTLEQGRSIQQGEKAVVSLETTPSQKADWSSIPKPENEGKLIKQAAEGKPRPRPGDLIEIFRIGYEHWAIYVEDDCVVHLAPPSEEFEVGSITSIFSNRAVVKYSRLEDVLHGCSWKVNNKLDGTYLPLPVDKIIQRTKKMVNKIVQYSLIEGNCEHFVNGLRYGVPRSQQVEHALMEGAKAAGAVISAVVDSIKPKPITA
Summary of the method: as §1

[4] = target: T4, mDAGLα (Mus musculus, UniProt Q6WQJ1); test: gel-based ABPP, mouse brain membrane proteome; settings: 10 μM
T4 sequence (Q6WQJ1 1-1044): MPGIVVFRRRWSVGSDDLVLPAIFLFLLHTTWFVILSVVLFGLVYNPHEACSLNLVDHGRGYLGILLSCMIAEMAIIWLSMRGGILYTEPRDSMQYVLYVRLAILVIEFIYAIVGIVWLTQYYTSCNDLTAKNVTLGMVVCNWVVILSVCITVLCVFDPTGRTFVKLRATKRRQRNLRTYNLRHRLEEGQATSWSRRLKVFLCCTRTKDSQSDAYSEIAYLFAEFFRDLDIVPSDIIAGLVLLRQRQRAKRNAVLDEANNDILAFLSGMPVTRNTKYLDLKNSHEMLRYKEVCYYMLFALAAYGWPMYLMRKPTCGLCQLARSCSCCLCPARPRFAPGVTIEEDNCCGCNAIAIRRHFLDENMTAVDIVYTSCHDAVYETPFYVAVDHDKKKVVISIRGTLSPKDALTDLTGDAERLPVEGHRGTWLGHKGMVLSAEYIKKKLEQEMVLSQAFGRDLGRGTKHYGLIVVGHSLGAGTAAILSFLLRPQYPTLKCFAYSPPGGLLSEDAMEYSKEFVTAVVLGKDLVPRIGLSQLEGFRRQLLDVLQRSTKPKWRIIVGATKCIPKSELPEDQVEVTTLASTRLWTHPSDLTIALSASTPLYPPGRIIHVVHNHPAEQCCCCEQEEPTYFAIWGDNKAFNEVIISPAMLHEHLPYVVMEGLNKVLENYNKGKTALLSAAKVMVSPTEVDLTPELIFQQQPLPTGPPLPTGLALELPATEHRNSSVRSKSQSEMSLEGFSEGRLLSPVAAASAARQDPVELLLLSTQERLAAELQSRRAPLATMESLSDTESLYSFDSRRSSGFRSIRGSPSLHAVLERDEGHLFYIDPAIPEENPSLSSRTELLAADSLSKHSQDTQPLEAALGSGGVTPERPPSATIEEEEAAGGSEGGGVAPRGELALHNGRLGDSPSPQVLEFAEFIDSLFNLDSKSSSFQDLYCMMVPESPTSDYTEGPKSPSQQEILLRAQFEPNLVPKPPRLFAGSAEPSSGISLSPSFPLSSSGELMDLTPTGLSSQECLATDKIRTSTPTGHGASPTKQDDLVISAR
Summary of the method: (§2)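 Mouse brain was dounce-homogenized in 20 mM HEPES pH 7.2 with DTT, MgCl2 and benzonase. The membrane pellet from ultracentrifugation (100,000g, 45 min, 4 °C) was used at 2 μg/μL. It was preincubated with test compound in DMSO (30 min, rt), then labeled with MB064 (250 nM) or FP-TAMRA (500 nM) for 15 min at rt. Samples ran on 10% SDS-PAGE; fluorescence was normalized to Coomassie staining.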

[5] = target: T5, mABHD6 (Mus musculus, UniProt Q8R2Y0); test: gel-based ABPP, mouse brain membrane proteome; settings: 10 μM
T5 sequence (Q8R2Y0 1-336): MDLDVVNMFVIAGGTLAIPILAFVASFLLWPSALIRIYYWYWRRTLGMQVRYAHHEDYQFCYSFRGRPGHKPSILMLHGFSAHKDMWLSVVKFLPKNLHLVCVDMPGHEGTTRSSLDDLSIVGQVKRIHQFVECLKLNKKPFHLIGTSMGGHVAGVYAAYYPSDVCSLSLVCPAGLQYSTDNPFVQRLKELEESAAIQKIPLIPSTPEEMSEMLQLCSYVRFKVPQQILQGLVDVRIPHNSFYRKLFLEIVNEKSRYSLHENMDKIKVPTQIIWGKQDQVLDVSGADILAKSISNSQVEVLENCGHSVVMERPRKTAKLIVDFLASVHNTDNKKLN
Summary of the method: as §2

O=C(CCCc1ccccc1)C(=O)NCCc1ccc(Oc2ccccc2)cc1 [Compound 51, 2-Oxo-N-(4-phenoxyphenethyl)-5-phenylpentanamide]
higher potency for PLAAT2 than initial hit [1]: 10 fold
increase in activity/potency for PLAAT2 compared to 25 [1]: 10 fold
increase in activity/potency for PLAAT4 compared to 25 [2]: 10 fold
higher potency for PLAAT5 than initial hit [3]: 10 fold
inhibition of DAGLα (in words) [4]: not inhibited
inhibition of ABHD6 (in words) [5]: not inhibited
